Test results as given in paper PMC3940261 (Integrative biology : quantitative biosciences from nano to …, 2014).

Key:
[1] = target: LTA4 hydrolase; conditions: in vitro; cited from earlier work
[2] = target: purine-sensitive aminopeptidase (PuSA); conditions: in vitro; cited from earlier work
[3] = target: aminopeptidase N (CD 13); conditions: in vitro; cited from earlier work
[4] = target: leucine aminopeptidase; conditions: in vitro; cited from earlier work
[5] = test system: four common aminopeptidases; conditions: cited from earlier work
[6] = test system: peptidase activity in U937 cells; type: cell-based, human; conditions: ensemble lysates, commercial capillary electrophoresis system
Procedure, shortened: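 U937 cells were cultured long-term with the test compound (1, 2, 4, 8, 16 μM; DMSO ≤0.1%) or DMSO vehicle. A FAM-labelled reporter peptide (100 μM) and a carboxyfluorescein internal standard (20 μM) were loaded by pinocytosis for 10 min at 37 °C; hypotonic lysis set t = 0. Cells were held at 10⁶ cells/mL for 1 h at room temperature, then heat-lysed at 95 °C for 4 min. Supernatant was run on a bare 30-cm, 30-μm i.d. capillary, spiked with intact-substrate and K-FAM standards, and peaks were Gaussian-fitted.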

[7] = test system: peptidase activity in U937 cells; experiment: Single-cell chemical cytometry of fluorescent reporter peptide degradation; type: cell-based, human; conditions: for most common fragment peak pattern: single U937 cells
[8] = test system: degradation of a fluorogenic reporter; conditions: 24 h exposure to media containing 1 μM Tosedostat; cited from earlier work

Compound | IC50 [1] | IC50 [2] | IC50 [3] | IC50 [4] | IC50 [5] | number of fluorescent fragment peaks from drug-treated cells [6] | peptidase activity in drug-treated cells relative to a vehicle control ([7]; at all doses (1, 2, 4, 8, 16 μM)) | most common fragment peak pattern ([7]; dose 1 μM) [peaks] | most common fragment peak pattern ([7]; dose 2 μM) [peaks] | most common fragment peak pattern ([7]; dose 4 μM) [peaks] | most common fragment peak pattern ([7]; dose 8 μM) [peaks] | inhibition of degradation of a fluorogenic reporter [8] [%]
CC(C)C[C@@H](C(=O)N[C@H](C(=O)O)c1ccccc1)[C@H](O)C(=O)NO [active form of Tosedostat] | nanomolar range | nanomolar range | nanomolar range | nanomolar range |  |  |  |  |  |  |  | 
CC(C)C[C@@H](C(=O)N[C@H](C(=O)OC1CCCC1)c1ccccc1)[C@H](O)C(=O)NO [Tosedostat] |  |  |  |  | nanomolar-range | ≤ 8 fluorescent fragment peaks | inhibited | 3 | 3 | 2 | 2 | 50
